Tests used:
[1] = system: KB (nasopharyngeal) cancer cell line; assay: in vitro cytotoxicity; format: cell-based, human; conditions: KB versus the other cancer cell lines
[2] = system: DU145 (prostate) cancer cell line; assay: in vitro cytotoxicity; format: cell-based, human; conditions: DU145 versus the other cancer cell lines
[3] = system: A549 (lung) cancer cell line; assay: in vitro cytotoxicity; format: cell-based, human; conditions: A549 lung cells; compared with KB and DU145
Method in brief: (§1)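 Cells grown in RPMI-1640 with 25 mM HEPES, 0.25% sodium bicarbonate, 10% FBS and 100 μg/mL kanamycin. Freshly trypsinized cells were seeded at 5000 per well, and test compound was added from DMSO-diluted stock. After three days, cells were fixed with cold 10% TCA and stained with 0.4% sulforhodamine B, and the solubilized dye was read at 562 nm.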

[4] = system: HCT-8 (colon) cancer cell line; assay: in vitro cytotoxicity; format: cell-based, human; conditions: HCT-8 colon cells; compared with KB and DU145
Method in brief: as §1

human neutrophils [5] = assay: superoxide anion generation by human neutrophils in response to fMLP/CB; format: cell-based; conditions: Neutrophil
α-glucosidase = α-glucosidase (Saccharomyces cerevisiae, UniProt P53341); conditions: previous report; cited from earlier work
human neutrophils [6] = assay: elastase release by human neutrophils in response to fMLP/CB; format: cell-based; conditions: read-out: elastase IC50, mean ± S.E.M. (n = 3–4)

α-glucosidase, sequence (P53341 whole entry): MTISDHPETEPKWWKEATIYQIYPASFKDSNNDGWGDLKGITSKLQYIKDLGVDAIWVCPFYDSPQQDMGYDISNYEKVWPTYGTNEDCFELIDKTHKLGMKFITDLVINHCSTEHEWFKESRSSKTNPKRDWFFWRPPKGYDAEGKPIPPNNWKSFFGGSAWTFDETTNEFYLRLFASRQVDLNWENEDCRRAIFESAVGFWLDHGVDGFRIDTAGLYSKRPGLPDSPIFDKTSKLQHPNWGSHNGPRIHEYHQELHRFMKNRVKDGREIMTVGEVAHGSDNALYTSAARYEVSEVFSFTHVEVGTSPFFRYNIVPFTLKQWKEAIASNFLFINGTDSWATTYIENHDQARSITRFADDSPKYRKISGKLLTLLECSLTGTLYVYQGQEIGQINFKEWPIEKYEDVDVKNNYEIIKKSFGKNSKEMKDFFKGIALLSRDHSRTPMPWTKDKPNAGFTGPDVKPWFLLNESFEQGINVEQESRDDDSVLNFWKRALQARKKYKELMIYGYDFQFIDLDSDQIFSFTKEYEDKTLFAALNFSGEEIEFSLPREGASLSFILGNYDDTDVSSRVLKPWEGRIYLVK

In the case of `C/C(=C/CC[C@](C)(O)[C@H]1CC[C@]2(C)[C@@H]1[C@H](O)C[C@@H]1[C@@]3(C)CC[C@H](O)C(C)(C)[C@@H]3[C@@H](O[C@@H]3O[C@H](CO)[C@@H](O)[C@H](O)[C@H]3O[C@@H]3O[C@H](CO)[C@@H](O)[C@H](O)[C@H]3O)C[C@]12C)CO` [Compound 1, panajaponol A], the selective cytotoxic activity [1] is reported as “greater than two- to three-fold selective”, the selective cytotoxic activity [2] is reported as “greater than two- to three-fold selective” and the cytotoxicity [3] is reported as “significantly less susceptible”. For the same compound, the cytotoxicity [4] was “significantly less susceptible”.
With `CC1(C)CC[C@]2(C(=O)O[C@@H]3O[C@H](CO)[C@@H](O)[C@H](O)[C@H]3O)CC[C@]3(C)C(=CC[C@@H]4[C@@]5(C)CC[C@H](O[C@@H]6O[C@H](C(=O)O)[C@@H](O[C@H]7O[C@@H](CO)[C@H](O)[C@H]7O)[C@H](O[C@@H]7O[C@H](CO)[C@@H](O)[C@H](O)[C@H]7O)[C@H]6O)C(C)(C)[C@@H]5CC[C@]43C)[C@@H]2C1` [Compound 9, stipuleanoside R2] the IC50 (human neutrophils [5]; read-out: IC50 values, inhibition of superoxide anion generation and elastase release) was 0.78 to 43.6 µM.
For `CCCCCCC/C=C\CC#CC#CC(O)CC` (stereo not drawn) [Compound 25, panaxjapyne A], the “inhibition of α-glucosidase activity” value (α-glucosidase) is listed as “strongly inhibited”.
For `C=CCCCCC[C@H](O)[C@@H](O)CC#CC#C[C@@H](O)CC` [Compound 27, panaxjapyne C], the “inhibition of α-glucosidase activity” value (α-glucosidase) is given as “strongly inhibited”.
In the case of `C=C[C@@H](O)C#CC#CC/C=C\CCCCCCC` [Compound 28, (3R)-(−)-falcarinol], the “inhibition of α-glucosidase activity” value (α-glucosidase) is given as “strongly inhibited”.
In the case of `C=C[C@H](O)C#CC#C/C=C/[C@@H](O)CCCCCCC` [Compound 29, (3S,10S)-panaxydiol], the “inhibition of α-glucosidase activity” value (α-glucosidase) is given as “strongly inhibited”.
In the case of `C=C[C@H](O)C#CC#CC[C@@H](O)[C@H](O)CCCCCCC` [Compound 30, (3S,9R,10R)-panaxytriol], the “inhibition of α-glucosidase activity” value (α-glucosidase) is listed as “strongly inhibited”.
`c1ccc2c(c1)[I+]c1ccccc1-2` [DPI, Diphenyleneiodonium, reference compound] gave an IC50 (human neutrophils [5]; read-out: superoxide IC50) of 1.02 ± 0.35 µM.
Work on `O=S(=O)(F)Cc1ccccc1` [PMSF, phenylmethylsulfonyl fluoride] yielded an IC50 (human neutrophils [6]) of 95 ± 25 µM.

Source: article PMC3092375 (Journal of natural products, 2011)
